# Data from PMC4987221 (Bioorganic & medicinal chemistry letters, 2016).
# Key:
# [1] = target: T1, hM4 (Homo sapiens, UniProt P08173); assay type: cell-based
# T1 sequence (P08173 1-479): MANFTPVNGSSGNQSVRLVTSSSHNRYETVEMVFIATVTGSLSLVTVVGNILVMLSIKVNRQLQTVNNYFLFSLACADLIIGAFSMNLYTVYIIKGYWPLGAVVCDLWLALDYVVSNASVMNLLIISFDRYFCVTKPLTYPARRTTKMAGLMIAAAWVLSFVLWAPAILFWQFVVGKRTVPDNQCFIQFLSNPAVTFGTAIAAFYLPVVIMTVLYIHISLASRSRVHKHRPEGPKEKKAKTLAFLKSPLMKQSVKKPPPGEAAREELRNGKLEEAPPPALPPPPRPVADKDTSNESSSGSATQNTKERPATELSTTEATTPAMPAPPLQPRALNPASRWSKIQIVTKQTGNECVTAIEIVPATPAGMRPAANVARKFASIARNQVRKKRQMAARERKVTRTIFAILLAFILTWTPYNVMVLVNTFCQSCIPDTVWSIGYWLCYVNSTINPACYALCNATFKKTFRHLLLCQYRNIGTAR
# Procedure, shortened: (§1)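 Functional calcium mobilization in CHO cells expressing M4 with the Gqi5 chimeric G protein (human M4 for line 2, rat M4 for line 3). The test compound was added with a fixed EC20 acetylcholine concentration, and efficacy was expressed as % of the maximal acetylcholine response. For the screening hit, DMSO stock from the screening source plates was used. Values are means of three independent experiments, each run in triplicate.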
# [2] = target: T2, rM4 (Rattus norvegicus, UniProt P08485); assay type: cell-based; settings: unit not given
# T2 sequence (P08485 1-478): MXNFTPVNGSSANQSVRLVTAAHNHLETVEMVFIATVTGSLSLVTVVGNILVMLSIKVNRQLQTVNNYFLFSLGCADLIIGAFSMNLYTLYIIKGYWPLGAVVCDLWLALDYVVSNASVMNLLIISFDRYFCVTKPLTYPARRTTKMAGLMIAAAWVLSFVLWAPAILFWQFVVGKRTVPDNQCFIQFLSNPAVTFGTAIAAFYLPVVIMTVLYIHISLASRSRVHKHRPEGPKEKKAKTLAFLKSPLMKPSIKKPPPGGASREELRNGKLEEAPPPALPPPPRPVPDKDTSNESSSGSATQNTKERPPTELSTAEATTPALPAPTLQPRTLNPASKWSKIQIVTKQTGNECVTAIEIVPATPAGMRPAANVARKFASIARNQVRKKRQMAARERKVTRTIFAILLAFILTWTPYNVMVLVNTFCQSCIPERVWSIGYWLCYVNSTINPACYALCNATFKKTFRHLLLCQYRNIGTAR
# Procedure, shortened: as §1
# [3] = target: T3, human M1 (Homo sapiens, UniProt P11229); assay: Built-in HTS counterscreen, human M1; assay type: cell-based
# T3 sequence (P11229 1-460): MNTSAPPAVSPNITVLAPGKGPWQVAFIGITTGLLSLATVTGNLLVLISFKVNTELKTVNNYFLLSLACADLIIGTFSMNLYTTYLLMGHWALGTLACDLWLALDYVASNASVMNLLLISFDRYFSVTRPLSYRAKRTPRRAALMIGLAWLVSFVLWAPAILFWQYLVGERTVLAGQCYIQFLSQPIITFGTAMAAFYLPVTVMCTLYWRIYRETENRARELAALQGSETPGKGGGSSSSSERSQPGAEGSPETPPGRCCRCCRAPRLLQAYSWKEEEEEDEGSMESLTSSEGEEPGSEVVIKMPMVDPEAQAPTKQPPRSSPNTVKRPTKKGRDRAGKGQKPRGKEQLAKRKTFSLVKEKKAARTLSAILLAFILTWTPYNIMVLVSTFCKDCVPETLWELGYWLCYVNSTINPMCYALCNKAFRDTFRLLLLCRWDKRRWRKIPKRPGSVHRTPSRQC
# [4] = target: T4, human M5 (Homo sapiens, UniProt P08912); assay: Built-in HTS counterscreen, human M5; assay type: cell-based
# T4 sequence (P08912 1-532): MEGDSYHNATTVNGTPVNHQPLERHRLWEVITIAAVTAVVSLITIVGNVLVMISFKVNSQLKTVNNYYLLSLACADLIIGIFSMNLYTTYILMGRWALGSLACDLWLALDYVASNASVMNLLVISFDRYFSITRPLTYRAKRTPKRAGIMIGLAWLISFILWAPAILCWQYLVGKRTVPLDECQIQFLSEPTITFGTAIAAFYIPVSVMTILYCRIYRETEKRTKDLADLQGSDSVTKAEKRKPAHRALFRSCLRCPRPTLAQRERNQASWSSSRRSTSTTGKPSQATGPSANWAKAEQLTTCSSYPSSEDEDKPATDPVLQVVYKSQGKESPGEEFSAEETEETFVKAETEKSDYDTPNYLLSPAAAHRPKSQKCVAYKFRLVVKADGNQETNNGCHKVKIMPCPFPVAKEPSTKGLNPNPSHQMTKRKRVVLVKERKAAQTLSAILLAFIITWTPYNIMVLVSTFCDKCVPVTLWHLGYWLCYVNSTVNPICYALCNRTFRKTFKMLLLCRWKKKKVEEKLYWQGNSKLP
# [5] = Hepatic microsomal intrinsic clearance, human; assay type: in vitro ADME
# Procedure, shortened: (§2)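 Intrinsic clearance was measured in hepatic microsomes (human for line 4, rat for line 5), and predicted hepatic clearance was calculated from the microsomal CLint. Data come from a single experiment run in triplicate.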
# [6] = Hepatic microsomal intrinsic clearance, rat; assay type: in vitro ADME; settings: for predicted hepatic clearance rCLhep: rat, from microsomal CLint
# Procedure, shortened: as §2
# [7] = Metabolite identification in human cryopreserved hepatocytes; assay type: in vitro ADME; settings: secondary alcohol 18 as the single major metabolite
# [8] = human hepatic microsomes, in words
# [9] = rat hepatic microsomes, in words
smiles,measurement,setting,value
Cc1nc2sc(C(=O)c3ccccc3)c(N)c2c(C)c1C [Cpd 7],human M4 % ACh Max,"[1]; HTS hit, using DMSO stock from the source plates",76%
same,hM4 ACh Max,[1]; unit not given,76.8±4.1
same,rM4 ACh Max,[2],80.5±6.3
same,activity on human M1,[3],inactive
same,activity on human M5,[4],inactive
same,in vitro intrinsic clearance (CLint),[5]; [8],very high
same,predicted hepatic clearance (CLhep),[5]; [8],near hepatic blood flow rates
same,in vitro intrinsic clearance (CLint),[6]; [9],very high
same,predicted hepatic clearance (CLhep),[6]; [9],near hepatic blood flow rates
Cc1cc(C)c2c(N)c(C(=O)c3ccncc3)sc2n1 [Cpd 12f],metabolism route (Met ID),[7],"rapid, and near quantitative, reductive metabolism"
Cc1cc(C)c2c(N)c(C(=O)CCc3ccncc3)sc2n1 [Cpd 19],predicted hepatic clearance hCLhep,"[5]; human, from microsomal CLint",18 mL/min/kg
same,predicted hepatic clearance rCLhep,[6],62 mL/min/kg
COc1ccc(CCC(=O)c2sc3nnc(C)c(C)c3c2N)cc1F [Cpd 20],predicted hepatic clearance rCLhep,[6],62 mL/min/kg
